Test results: ChEMBL document CHEMBL2151038, “Synthesis, characterization and biological evaluation of some novel 2,4-thiazolidinediones as potential cytotoxic, antimicrobial and antihyperglycemic agents” (Bioorg Med Chem Lett, 2012)
In brackets after ≈: the same amount, converted by molar mass.

How the values were obtained:
[1] = tested on: Klebsiella pneumoniae; assay: Antibacterial activity against Klebsiella pneumoniae NCIM 5082 after 24 hrs by NCCLS agar well diffusion method; format: functional; settings: NCIM 5082, 24 h
How it was run: (§1)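 Nutrient agar seeded with 0.1 mL bacterial suspension (10⁵ CFU/mL in 0.85% saline). 6 mm wells filled with 0.1 mL compound. Plates in triplicate, 37 ± 0.5 °C for 24 h. MIC = lowest concentration giving complete growth inhibition.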

[2] = tested on: Bacillus subtilis; assay: Antibacterial activity against Bacillus subtilis NCIM 2063 after 24 hrs by NCCLS agar well diffusion method; format: functional; settings: NCIM 2063, 24 h; how it was run: as §1
[3] = tested on: Micrococcus luteus; assay: Antibacterial activity against Micrococcus luteus NCIM 2155 after 24 hrs by NCCLS agar well diffusion method; format: functional; settings: NCIM 2155, 24 h; how it was run: as §1
[4] = tested on: Artemia salina; assay: Cytotoxicity in brine shrimps larvae assessed as mortality after 24 hrs; format: functional; settings: read-out: ED50 (the source's name)
How it was run: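 Artemia salina nauplii hatched 38 h under constant aeration in sterile brine (sea salt 38 g/L, pH 8.5 with 1 N NaOH). Ten nauplii per vial were exposed to a range of compound concentrations at 37 °C for 24 h under incandescent light, alongside vehicle-treated controls. Survivors were counted, % lethality was taken from mean survivors versus control, and ED50 came from probit analysis.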

[5] = tested on: Proteus vulgaris; assay: Antibacterial activity against Proteus vulgaris NCIM 2813 after 24 hrs by NCCLS agar well diffusion method; format: functional; settings: NCIM 2813, 24 h; how it was run: as §1
[6] = tested on: Rattus norvegicus; assay: Antihyperglycemic activity in po dosed streptozotocin-induced type 2 diabetic Wistar albino rat assessed as reduction in plasma glucose level by glucometer; format: functional, organism-based
How it was run: (§2)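 Wistar albino rats of either sex, 150–200 g, fasted 16 h. Diabetes induced by nicotinamide 150 mg/kg, then STZ 65 mg/kg in citrate buffer pH 4.5. Glucose confirmed after 48 h. Groups of six. Oral dosing as 0.25% sodium CMC suspension at 10, 30 or 50 mg/kg. Rosiglitazone was the reference. Retro-orbital plasma glucose measured by glucometer before dosing and at 1, 2, 4, 6, 8, 12 and 24 h. Results as mean ± SEM, compared by ANOVA, t-test and Dunnett's test.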

[7] = tested on: Aspergillus niger; assay: Antifungal activity against Aspergillus niger NCIM 548 after 48 hrs by NCCLS agar well diffusion method; format: functional; settings: NCIM 548, 48 h
How it was run: (§3)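 Spore suspensions in sterile distilled water adjusted to 10⁶ CFU/mL, 0.1 mL spread on potato-dextrose agar. 6 mm wells received 0.1 mL compound in 1% DMSO (final 16–512 µg/mL). Controls: 1% DMSO and ketoconazole (16 µg/mL). Triplicate plates, 48 h at 28 ± 0.2 °C. MIC = lowest concentration completely inhibiting growth.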

[8] = tested on: Bacillus pumilus; assay: Antibacterial activity against Bacillus pumilus NCIM 2327 after 24 hrs by NCCLS agar well diffusion method; format: functional; settings: NCIM 2327, 24 h; how it was run: as §1
[9] = Toxicity in mouse assessed as changes in vital functions; format: organism-based; settings: in vivo
[10] = tested on: Penicillium chrysogenum; assay: Antifungal activity against Penicillium chrysogenum NCIM 738 after 48 hrs by NCCLS agar well diffusion method; format: functional; settings: NCIM 738, 48 h; how it was run: as §3
[11] = tested on: Escherichia coli; assay: Antibacterial activity against Escherichia coli NCIM 2065 after 24 hrs by NCCLS agar well diffusion method; format: functional; settings: NCIM 2065, 24 h; how it was run: as §1
[12] = tested on: Rattus norvegicus; assay: Antihyperglycemic activity in streptozotocin-induced type 2 diabetic Wistar albino rat assessed as reduction in plasma glucose level at 30 mg/kg, po by glucometer; format: functional; how it was run: as §2
[13] = tested on: Rattus norvegicus; assay: Antihyperglycemic activity in streptozotocin-induced type 2 diabetic Wistar albino rat assessed as reduction in plasma glucose level at 10 mg/kg, po by glucometer; format: functional; how it was run: as §2
[14] = tested on: Rattus norvegicus; assay: Antihyperglycemic activity in streptozotocin-induced type 2 diabetic Wistar albino rat assessed as reduction in plasma glucose level at 50 mg/kg, po by glucometer; format: functional; how it was run: as §2
[15] = tested on: Pseudomonas aeruginosa; assay: Antibacterial activity against Pseudomonas aeruginosa NCIM 2036 after 24 hrs by NCCLS agar well diffusion method; format: functional; settings: NCIM 2036, 24 h; how it was run: as §1
[16] = tested on: Candida albicans; assay: Antifungal activity against Candida albicans NCIM 3102 after 48 hrs by NCCLS agar well diffusion method; format: functional; settings: NCIM 3102, 48 h; how it was run: as §3
[17] = tested on: Staphylococcus aureus; assay: Antibacterial activity against Staphylococcus aureus NCIM 2079 after 24 hrs by NCCLS agar well diffusion method; format: functional; settings: NCIM 2079, 24 h; how it was run: as §1
[18] = tested on: Aspergillus oryzae; assay: Antifungal activity against Aspergillus oryzae NCIM 643 after 48 hrs by NCCLS agar well diffusion method; format: functional; settings: NCIM 643, 48 h; how it was run: as §3

Structure (SMILES) | MIC [1] [mg/L] | MIC [2] [mg/L] | MIC [3] [mg/L] | EC50 [4] [mg/L] | MIC [5] [mg/L] | Activity [6] | MIC [7] [mg/L] | MIC [8] [mg/L] | MTD [9] [mg/kg] | MIC [10] [mg/L] | MIC [11] [mg/L] | Activity [12] [mg/dL] | Activity [13] [mg/dL] | Activity [14] [mg/dL] | MIC [15] [mg/L] | MIC [16] [mg/L] | MIC [17] [mg/L] | MIC [18] [mg/L]
O=C1NC(=O)/C(=C/c2ccc(/C=C/C(=O)c3ccc4c(c3)Cc3ccccc3-4)cc2)S1 | 256 (≈ 604 µM) | 256 (≈ 604 µM) | 512 (≈ 1210 µM) | 39.7 (≈ 93.6 µM) | 512 (≈ 1210 µM) | Dose-dependent effect | 256 (≈ 604 µM) | 256 (≈ 604 µM) | 2000 | 512 (≈ 1210 µM) | 128 (≈ 302 µM) | 44.62 | 39.83 | 52.81 | 128 (≈ 302 µM) | 256 (≈ 604 µM) | 256 (≈ 604 µM) | 256 (≈ 604 µM)
Cc1ccc(O)c(C(=O)/C=C/c2ccc(/C=C3\SC(=O)NC3=O)cc2)c1 | 128 (≈ 350 µM) | 128 (≈ 350 µM) | 512 (≈ 1400 µM) | 39.4 (≈ 108 µM) | 512 (≈ 1400 µM) | Dose-dependent effect | 128 (≈ 350 µM) | 256 (≈ 701 µM) | 2000 | 64 (≈ 175 µM) | 128 (≈ 350 µM) | 37.03 | 31.76 | 42.13 | 256 (≈ 701 µM) | 128 (≈ 350 µM) | 256 (≈ 701 µM) | 64 (≈ 175 µM)
O=C1NC(=O)/C(=C/c2ccc(/C=C/C(=O)c3ccc(Cl)cc3)cc2)S1 | 16 (≈ 43.3 µM) | 32 (≈ 86.5 µM) | 64 (≈ 173 µM) | 12.1 (≈ 32.6 µM) | 32 (≈ 86.5 µM) | Dose-dependent effect | 64 (≈ 173 µM) | 16 (≈ 43.3 µM) | 2000 | 64 (≈ 173 µM) | 32 (≈ 86.5 µM) | 32.38 | 26.74 | 36.17 | 32 (≈ 86.5 µM) | 64 (≈ 173 µM) | 32 (≈ 86.5 µM) | 64 (≈ 173 µM)
O=C1NC(=O)/C(=C/c2ccc(/C=C/C(=O)c3ccccc3)cc2)S1 | 512 (≈ 1530 µM) | 256 (≈ 763 µM) | 512 (≈ 1530 µM) | 44.7 (≈ 133 µM) | 512 (≈ 1530 µM) | Dose-dependent effect | 512 (≈ 1530 µM) | 256 (≈ 763 µM) | 2000 | 512 (≈ 1530 µM) | 256 (≈ 763 µM) | 11.51 |  | 15.61 | 256 (≈ 763 µM) | 512 (≈ 1530 µM) | 512 (≈ 1530 µM) | 512 (≈ 1530 µM)
O=C1NC(=O)/C(=C/c2ccc(/C=C/C(=O)c3cccc([N+](=O)[O-])c3)cc2)S1 | 256 (≈ 673 µM) | 256 (≈ 673 µM) | 256 (≈ 673 µM) | 56.1 (≈ 147 µM) | 512 (≈ 1350 µM) | Dose-dependent effect | 256 (≈ 673 µM) | 256 (≈ 673 µM) | 2000 | 256 (≈ 673 µM) | 128 (≈ 337 µM) | 14.72 | 11.18 | 16.56 | 128 (≈ 337 µM) | 512 (≈ 1350 µM) | 128 (≈ 337 µM) | 128 (≈ 337 µM)
O=C1NC(=O)/C(=C/c2ccc(/C=C/C(=O)c3ccccn3)cc2)S1 | 64 (≈ 190 µM) | 128 (≈ 381 µM) | 32 (≈ 95.1 µM) | 30.3 (≈ 90 µM) | 64 (≈ 190 µM) | Dose-dependent effect | 64 (≈ 190 µM) | 64 (≈ 190 µM) | 2000 | 128 (≈ 381 µM) | 64 (≈ 190 µM) | 34.68 | 22.78 | 43.72 | 128 (≈ 381 µM) | 64 (≈ 190 µM) | 64 (≈ 190 µM) | 64 (≈ 190 µM)
O=C1NC(=O)/C(=C/c2ccc(/C=C/C(=O)c3cccc(Cl)c3)cc2)S1 | 64 (≈ 173 µM) | 64 (≈ 173 µM) | 64 (≈ 173 µM) | 24.8 (≈ 67.1 µM) | 32 (≈ 86.5 µM) | Dose-dependent effect | 64 (≈ 173 µM) | 64 (≈ 173 µM) | 2000 | 64 (≈ 173 µM) | 64 (≈ 173 µM) | 15.42 | 11.71 | 21.83 | 32 (≈ 86.5 µM) | 128 (≈ 346 µM) | 64 (≈ 173 µM) | 64 (≈ 173 µM)
